Laboratory results reported in ChEMBL document CHEMBL3580613, “First enantiospecific syntheses of marine merosesquiterpenes neopetrosiquinones a and B: evaluation of biological activity” (J Nat Prod, 2015).
Activity calls are given as the source filed them. No cut-off for these calls is given here.

Experiments:
[1] = tested on: MCF7; assay: Induction of cell cycle arrest in 24 hrs serum-starved human MCF7 cells assessed as accumulation at S phase at antiproliferative IC50 incubated for 24 hrs by propidium iodide staining based flow cytometry (reference value: 17 +/- 0.8%); type: functional
[2] = tested on: MCF7; assay: Induction of cell cycle arrest in 24 hrs serum-starved human MCF7 cells assessed as accumulation at G2-M phase at antiproliferative IC50 incubated for 24 hrs by propidium iodide staining based flow cytometry (reference value: 28 +/- 0.3%); type: functional
[3] = tested on: A549; assay: Induction of cell cycle arrest in 24 hrs serum-starved human A549 cells assessed as accumulation at G2-M phase at antiproliferative IC50 incubated for 24 hrs by propidium iodide staining based flow cytometry (reference value: 22 +/- 1.8%); type: functional
[4] = tested on: MCF7; assay: Induction of cell cycle arrest in 24 hrs serum-starved human MCF7 cells assessed as accumulation at G0-G1 phase at 2 times antiproliferative IC50 incubated for 24 hrs by propidium iodide staining based flow cytometry (reference value: 51 +/- 0.9%); type: functional
[5] = tested on: T84; assay: Induction of cell cycle arrest in 24 hrs serum-starved human T84 cells assessed as accumulation at G2-M phase at 2 times antiproliferative IC50 incubated for 24 hrs by propidium iodide staining based flow cytometry (reference value: 18 +/- 1%); type: functional
[6] = tested on: T84; assay: Induction of apoptosis in 24 hrs serum-starved human T84 cells assessed as accumulation at subG1 phase at antiproliferative IC50 incubated for 24 hrs by propidium iodide staining based flow cytometry (reference value: 4 +/- 0.3%); type: functional
[7] = tested on: A549; assay: Induction of apoptosis in 24 hrs serum-starved human A549 cells assessed as accumulation at subG1 phase at 2 times antiproliferative IC50 incubated for 24 hrs by propidium iodide staining based flow cytometry (reference value: 3.5 +/- 1.1%); type: functional
[8] = tested on: MCF7; assay: Induction of apoptosis in human MCF7 cells at antiproliferative IC50 incubated for 6 hrs by fluorescence microscopy based TUNEL DNA fragmentation assay; type: functional, cell-based
[9] = tested on: T84; assay: Induction of cell cycle arrest in 24 hrs serum-starved human T84 cells assessed as accumulation at S phase at 2 times antiproliferative IC50 incubated for 24 hrs by propidium iodide staining based flow cytometry (reference value: 13 +/- 0.6%); type: functional
[10] = tested on: A549; assay: Induction of cell cycle arrest in 24 hrs serum-starved human A549 cells assessed as accumulation at G2-M phase at 2 times antiproliferative IC50 incubated for 24 hrs by propidium iodide staining based flow cytometry (reference value: 22 +/- 1.8%); type: functional
[11] = tested on: T84; assay: Induction of cell cycle arrest in 24 hrs serum-starved human T84 cells assessed as accumulation at G0-G1 phase at 2 times antiproliferative IC50 incubated for 24 hrs by propidium iodide staining based flow cytometry (reference value: 65 +/- 1.1%); type: functional
[12] = tested on: MCF7; assay: Antiproliferative activity against human MCF7 cells incubated for 3 days by sulforhodamine B assay; type: functional, cell-based; details: MCF7, 72 h
Procedure, shortened: (§1)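 Cells in DMEM with 10% heat-inactivated FBS, penicillin–streptomycin and 2 mM L-glutamine at 37 °C, 5% CO2. Seeded at 5 × 10^3 cells/cm2 in quadruplicate. After 24 h, exposed to increasing compound concentrations for 3 days. Fixed with cold 10% TCA, stained with 0.4% sulforhodamine in 1% acetic acid, dye solubilized in 10 mM Tris-base pH 10.5, OD read at 492 nm. IC50 by linear interpolation on semilog dose–response curve. Mean ± SEM of four independent determinations.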

[13] = tested on: MCF7; assay: Induction of apoptosis in 24 hrs serum-starved human MCF7 cells assessed as accumulation at subG1 phase at 2 times antiproliferative IC50 incubated for 24 hrs by propidium iodide staining based flow cytometry (reference value: 4 +/- 1.1%); type: functional
[14] = tested on: T84; assay: Antiproliferative activity against human T84 cells incubated for 3 days by sulforhodamine B assay; type: functional, cell-based; details: T84, 72 h; procedure, shortened: as §1
[15] = tested on: T84; assay: Induction of cell cycle arrest in 24 hrs serum-starved human T84 cells assessed as accumulation at G2-M phase at antiproliferative IC50 incubated for 24 hrs by propidium iodide staining based flow cytometry (reference value: 18 +/- 1%); type: functional
[16] = tested on: MCF7; assay: Induction of apoptosis in 24 hrs serum-starved human MCF7 cells assessed as accumulation at subG1 phase at antiproliferative IC50 incubated for 24 hrs by propidium iodide staining based flow cytometry (reference value: 4 +/- 1.1%); type: functional
[17] = tested on: T84; assay: Induction of cell cycle arrest in 24 hrs serum-starved human T84 cells assessed as accumulation at S phase at antiproliferative IC50 incubated for 24 hrs by propidium iodide staining based flow cytometry (reference value: 13 +/- 0.6%); type: functional
[18] = tested on: A549; assay: Antiproliferative activity against human A549 cells incubated for 3 days by sulforhodamine B assay; type: functional, cell-based; details: A549, 72 h; procedure, shortened: as §1
[19] = tested on: T84; assay: Induction of cell cycle arrest in 24 hrs serum-starved human T84 cells assessed as accumulation at G0-G1 phase at antiproliferative IC50 incubated for 24 hrs by propidium iodide staining based flow cytometry (reference value: 65 +/- 1.1%); type: functional
[20] = tested on: MCF7; assay: Induction of cell cycle arrest in 24 hrs serum-starved human MCF7 cells assessed as accumulation at G2-M phase at 2 times antiproliferative IC50 incubated for 24 hrs by propidium iodide staining based flow cytometry (reference value: 28 +/- 0.3%); type: functional
[21] = tested on: A549; assay: Induction of cell cycle arrest in 24 hrs serum-starved human A549 cells assessed as accumulation at S phase at antiproliferative IC50 incubated for 24 hrs by propidium iodide staining based flow cytometry (reference value: 12 +/- 0.9%); type: functional
[22] = tested on: A549; assay: Induction of cell cycle arrest in 24 hrs serum-starved human A549 cells assessed as accumulation at G0-G1 phase at 2 times antiproliferative IC50 incubated for 24 hrs by propidium iodide staining based flow cytometry (reference value: 62 +/- 1%); type: functional
[23] = tested on: A549; assay: Induction of cell cycle arrest in 24 hrs serum-starved human A549 cells assessed as accumulation at S phase at 2 times antiproliferative IC50 incubated for 24 hrs by propidium iodide staining based flow cytometry (reference value: 12 +/- 0.9%); type: functional
[24] = tested on: A549; assay: Induction of cell cycle arrest in 24 hrs serum-starved human A549 cells assessed as accumulation at G0-G1 phase at antiproliferative IC50 incubated for 24 hrs by propidium iodide staining based flow cytometry (reference value: 62 +/- 1%); type: functional
[25] = tested on: A549; assay: Induction of apoptosis in 24 hrs serum-starved human A549 cells assessed as accumulation at subG1 phase at antiproliferative IC50 incubated for 24 hrs by propidium iodide staining based flow cytometry (reference value: 3.5 +/- 1.1%); type: functional
[26] = tested on: MCF7; assay: Induction of cell cycle arrest in 24 hrs serum-starved human MCF7 cells assessed as accumulation at G0-G1 phase at antiproliferative IC50 incubated for 24 hrs by propidium iodide staining based flow cytometry (reference value: 51 +/- 0.9%); type: functional
[27] = tested on: T84; assay: Induction of apoptosis in 24 hrs serum-starved human T84 cells assessed as accumulation at subG1 phase at 2 times antiproliferative IC50 incubated for 24 hrs by propidium iodide staining based flow cytometry (reference value: 4 +/- 0.3%); type: functional
[28] = tested on: MCF7; assay: Induction of cell cycle arrest in 24 hrs serum-starved human MCF7 cells assessed as accumulation at S phase at 2 times antiproliferative IC50 incubated for 24 hrs by propidium iodide staining based flow cytometry (reference value: 17 +/- 0.8%); type: functional
[29] = tested on: Trypanosoma cruzi; assay: Antiparasitic activity against Trypanosoma cruzi; type: functional, organism-based
[30] = tested on: MCF7; assay: Induction of apoptosis in human MCF7 cells at 2 times antiproliferative IC50 incubated for 6 hrs by fluorescence microscopy based TUNEL DNA fragmentation assay; type: functional, cell-based

Row | SMILES | Activity [1] | Activity [2] | Activity [3] | Activity [4] | Activity [5] | Activity [6] | Activity [7] | Activity [9] | Activity [10] | Activity [11] | IC50 [12] | Activity [13] | IC50 [14] | Activity [15] | Activity [16] | Activity [17] | IC50 [18] | Activity [19] | Activity [20] | Activity [21] | also measured
1 | C[C@]1(CO)CCC[C@]2(C)c3cc4c(cc3C=C[C@@H]12)C(=O)C=CC4=O | 12% | 17% | 17% | 5% | 7.1% | 6.2% | 6.1% | 9% | 15% | 71% | 7.7 µM | 93% | 11.5 µM | 18% | 32% | 17% | 8.3 µM | 59% | 1.7% | 16% | Activity [8]: Active; Activity [22]: 67%; Activity [23]: 12%; Activity [24]: 62%; Activity [25]: 4%; Activity [26]: 39%; Activity [27]: 14%; Activity [28]: 0.7%
2 | C[C@]1(CO)CCC[C@]2(C)c3cc4c(cc3C(=O)C[C@@H]12)C(=O)C=CC4=O | 9.4% | 19% | 20% | 24% | 15% | 5.6% | 8.1% | 17% | 17% | 62% | 6.6 µM | 60% | 8 µM | 17% | 34% | 15% | 4.1 µM | 63% | 9.7% | 14% | Activity [8]: Active; Activity [22]: 59%; Activity [23]: 16%; Activity [24]: 63%; Activity [25]: 3.9%; Activity [26]: 37%; Activity [27]: 6.3%; Activity [28]: 6.4%
3 | CC1(C)CCC[C@@]2(C)c3cc4c(cc3CC[C@H]12)C(=O)C=CC4=O [CYCLOZONARONE] |  |  |  |  |  |  |  |  |  |  |  |  |  |  |  |  |  |  |  |  | IC50 [29]: 0.7 µM
4 | COc1ccc(OC)c2cc3c(cc12)C(=O)C[C@H]1[C@@](C)(CO)CCC[C@]31C | 11% | 17% | 14% | 6.9% | 6.1% | 5.7% | 18% | 9.4% | 8% | 76% | 33 µM | 91% | 42 µM | 12% | 6.6% | 15% | 21 µM | 68% | 1% | 12% | Activity [22]: 67%; Activity [30]: Active; Activity [23]: 7.5%; Activity [24]: 68%; Activity [25]: 5.7%; Activity [26]: 66%; Activity [27]: 8.2%; Activity [28]: 0.7%
